Experimental data reported in ChEMBL document CHEMBL1132567, “Structure-activity studies of conantokins as human N-methyl-D-aspartate receptor modulators” (J Med Chem, 1999).
Starred links: 1 amine or outer side, 2 acyl side, 3 side chain; linkers in the order of their positions; H or OH if unused. Positions of bridges follow the written chain, without caps; N, C: chain ends. Non-standard residues stand in square brackets, D forms with d. Residues, ends and D or L forms follow the SMILES beside them. X1 = NC(=O)CC[C@@H](C(=O)[*:2])[C@H](CC(N)=O)N[*:1]; NMeN = CN[C@@H](CC(N)=O)C(=O)O

Key:
[1] = molecular target: Glutamate [NMDA] receptor; test: The compound was tested for the inhibitory activity against N-methyl-D-aspartate glutamate receptor from superior temporal region of human brain by measuring spermine-enhanced [3H]- MK-801 binding
Method in brief: (§1)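 Crude synaptosomal membranes from the named human brain region, frozen at -70°C, then washed in water and in 5 mM Tris-HCl pH 7.4. Duplicate tubes at room temperature held membranes (about 0.25 mg/mL protein), 30 μM spermine, 2 nM [3H]MK-801 and peptide at 10^-9–10^-4 M, without added Ca2+ or with 1.5 mM CaCl2. Nonspecific binding was taken with 3 μM unlabeled MK-801. After 45 min, samples were filtered onto GF/B and counted by scintillation.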

[2] = molecular target: Glutamate [NMDA] receptor; test: The compound was tested for the inhibitory activity against N-methyl-D-aspartate glutamate receptor from mid-frontal region of human brain by measuring spermine-enhanced [3H]- MK-801 binding; method in brief: as §1
[3] = molecular target: Glutamate [NMDA] receptor; test: The compound was tested for the inhibitory activity against N-methyl-D-aspartate glutamate receptor from sensorimotor gyri region of human brain by measuring spermine-enhanced [3H]- MK-801 binding; method in brief: as §1

| Molecule | IC50 [1] [nM] | IC50 [2] [nM] | IC50 [3] [nM] |
| --- | --- | --- | --- |
| H-GEEELQEDQELIREKSD-NH2 | 9 | 20 | 18 |
| CSCC[C@H](NC(=O)[C@H](CCCCN)NC(=O)[C@H](CCC(N)=O)NC(=O)[C@H](Cc1ccc(O)cc1)NC(=O)[C@H](CCC(=O)O)NC(=O)[C@H](CCC(=O)O)NC(=O)[C@H](CCC(=O)O)NC(=O)CN)C(=O)N[C@@H](CC(C)C)C(=O)N[C@@H](CCC(=O)O)C(=O)N(C)[C@@H](CC(N)=O)C(=O)N[C@@H](CC(C)C)C(=O)N[C@@H](CCCN=C(N)N)C(=O)N[C@@H](CCC(=O)O)C(=O)N[C@@H](C)C(=O)N[C@@H](CCC(=O)O)C(=O)N[C@H](C(=O)N[C@@H](CCCCN)C(=O)N[C@@H](CCCCN)C(=O)N[C@@H](CC(N)=O)C(=O)N[C@@H](C)C(N)=O)C(C)C (H-GEEEYQKMLE[NMeN]LREAEVKKNA-NH2) |  | 125 |  |
| H-GEEELQEN-NH2 | 23 | 94 | 58 |
| H-GEEEYQKNQELIREKSN-NH2 | 56 | 99 | 47 |
| CC[C@@H](C)[C@H](NC(=O)[C@H](CC(C)C)NC(=O)[C@@H]1CCC(=O)NCCCC[C@H](NC(=O)[C@H](CCC(N)=O)NC(=O)[C@H](CC(C)C)NC(=O)[C@H](CCC(=O)O)NC(=O)[C@H](CCC(=O)O)NC(=O)[C@H](CCC(=O)O)NC(=O)CN)C(=O)N[C@@H](CC(N)=O)C(=O)N[C@H](CCC(N)=O)C(=O)N1)C(=O)N[C@@H](CCCN=C(N)N)C(=O)N[C@@H](CCC(=O)O)C(=O)N[C@@H](CCCCN)C(=O)N[C@@H](CO)C(=O)N[C@@H](CC(N)=O)C(N)=O |  | 8480 |  |
| CC[C@H](C)[C@@H]1NC(=O)[C@H](CC(C)C)NC(=O)[C@@H](NC(=O)[C@H](CCC(N)=O)[C@H](CC(N)=O)NC(=O)[C@H](C)NC(=O)[C@H](CCC(N)=O)NC(=O)[C@H](CC(C)C)NC(=O)[C@H](CCC(=O)O)NC(=O)[C@H](CCC(=O)O)NC(=O)[C@H](CCC(=O)O)NC(=O)CN)CCC(=O)NCCCC[C@@H](C(=O)N[C@@H](CCC(=O)O)C(=O)N[C@@H](CCCCN)C(=O)N[C@@H](CO)C(=O)N[C@@H](CC(N)=O)C(N)=O)NC1=O (H-GEEELQA[X1]ELIKEKSN-NH2; lactam 9-12) |  | > 20000 |  |
| CC[C@H](C)[C@H](NC(=O)[C@H](CC(C)C)NC(=O)[C@H](CCC(=O)O)NC(=O)[C@H](CCC(N)=O)NC(=O)[C@H](CC(N)=O)NC(=O)[C@H](CCCCN)NC(=O)[C@H](CCC(N)=O)NC(=O)[C@H](CC(C)C)NC(=O)[C@H](CCC(=O)O)NC(=O)[C@H](CCC(=O)O)NC(=O)[C@H](CCC(=O)O)NC(=O)CN)C(=O)N[C@@H](CCCN=C(N)N)C(=O)N[C@@H](CCC(=O)O)C(=O)N[C@@H](CCCCN)C(=O)N[C@@H](CO)C(=O)N[C@@H](CC(N)=O)C(N)=O |  | 11000 |  |
| CC[C@@H](C)[C@H](NC(=O)[C@H](CC(C)C)NC(=O)[C@H](CCC(=O)O)[C@H](CCC(N)=O)NC(=O)[C@H](CC(N)=O)NC(=O)[C@H](CCC(=O)O)NC(=O)[C@H](CCC(N)=O)NC(=O)[C@H](CC(C)C)NC(=O)[C@H](CCC(=O)O)NC(=O)[C@H](CCC(=O)O)NC(=O)[C@H](CCC(=O)O)NC(=O)CN)C(=O)N[C@@H](CCCN=C(N)N)C(=O)N[C@@H](CCC(=O)O)C(=O)N[C@@H](CCCCN)C(=O)N[C@@H](CO)C(=O)N[C@@H](CC(N)=O)C(N)=O | 21 | 69 | 59 |
| H-GEEEYQANQELIREKSN-NH2 | 570 | 546 | 475 |
| CC[C@H](C)[C@H](NC(=O)[C@H](CC(C)C)NC(=O)[C@H](CCC(=O)O)NC(=O)[C@H](CCC(N)=O)NC(=O)[C@H](CC(N)=O)NC(=O)[C@H](C)NC(=O)[C@H](CCC(N)=O)NC(=O)[C@H](CC(C)C)NC(=O)[C@H](CCC(=O)O)NC(=O)[C@H](CCC(=O)O)NC(=O)[C@H](CCC(=O)O)NC(=O)CN)C(=O)N[C@@H](CCCN=C(N)N)C(=O)N[C@@H](CCC(=O)O)C(=O)N[C@@H](CCCCN)C(=O)N[C@@H](CO)C(=O)N[C@@H](CC(N)=O)C(N)=O | 1680 | 3360 | 766 |
